Published values gathered from unrelated publications.
INSR: Insulin receptor (INSR, Homo sapiens, UniProt P06213)
INSR phosphorylated: Insulin receptor, phosphorylated (INSR, Homo sapiens, UniProt P06213)

With `COc1cc2ncnc(Nc3ccc(Oc4ccccc4)cc3C)c2cc1OC` the inhibition was -1% (INSR; enzyme activity, inhibitor; 1 µM).
For `C[C@H](NC(=O)c1cnc2n1[C@](C)(Cc1ccc(C#N)cc1)C(=O)N2c1cc(Cl)c(F)c(Cl)c1)C(=O)NC1(c2ccccn2)CC1`, the remaining binding was 100% (INSR; cell-free assay, competition with immobilised ligand; 1 µM).
With `N#CCCc1ccc2c(c1)-c1[nH]c3ccc([N+](=O)[O-])cc3c1CC(=O)N2` the remaining signal was 94.1% (INSR; cell-free assay; 0.5 µM).
The activity vs control of `Cc1cc(NC(=O)c2cccc3cc(-c4cccc5[nH]nc(N)c45)ccc23)ccc1F` is reported as 91% (INSR phosphorylated; enzyme activity, inhibitor; 0.1 µM).
`Cc1ccc(C(=O)NCc2ccsc2)cc1C#Cc1cn(C(C)C)c2ncnc(N)c12` gave an activity vs control of 82% (INSR; enzyme activity, inhibitor; 1 µM).
The inhibition of `CNC(=O)c1cc(Oc2ccc(NC(=O)Nc3ccc(Cl)c(C(F)(F)F)c3)cc2)ccn1` is reported as 3% (INSR; enzyme activity, inhibitor; 0.3 µM).
`CNC(=O)c1ccccc1Nc1cc(Nc2ccc(N3CCOCC3)cc2OC)ncc1C(F)(F)F` has an inhibition of over 50% (INSR; enzyme activity, inhibitor; 1 µM).
With `CNc1cccc2cc(C(=O)Nc3ccc(C(=O)O)cc3)c(=O)[nH]c12` the inhibition was 5.2% (INSR; enzyme activity, inhibitor; 10 µM).
With `Nc1ncnc2occ(-c3ccc(NC(=O)Nc4cc(C(F)(F)F)ccc4F)cc3)c12` the remaining signal was 3.2% (INSR; cell-free assay; 20 µM).
`Cc1ccc(Nc2nccc(N(C)c3ccc4c(C)n(C)nc4c3)n2)cc1S(N)(=O)=O` gave an inhibition of 27% (INSR; enzyme activity, inhibitor; 10 µM).
`CN1CC(Oc2cnc(C#N)cc2-c2ccn3nc(NC(=O)C4CC4)cc3c2)C1` gave an inhibition of 1% (INSR phosphorylated; enzyme activity, inhibitor; 1 µM).
The remaining binding of `O=C(NS(=O)(=O)c1ccc(NCC2CCOCC2)c([N+](=O)[O-])c1)c1ccc(N2CCN(Cc3ccc(C(F)(F)F)cc3-c3ccc(Cl)cc3)CC2)cc1Oc1cnc2[nH]ccc2c1` is reported as 89% (INSR; cell-free assay, competition with immobilised ligand; 1 µM).
`O=C1NC(=O)c2cc(Nc3ccc(F)cc3)c(Nc3ccc(F)cc3)cc21` has a remaining signal of 98.3% (INSR; cell-free assay; 0.5 µM).
For `CN(C)C1CCN(CC#Cc2nn(C3CCCC3)c3nc(NCc4ccccc4)ncc23)C1` (stereo not drawn), the inhibition was 8% (INSR; enzyme activity, inhibitor, FRET; 1 µM).
For `Cc1nc(C2CCN(C(=O)c3ccc(OC(F)(F)F)cc3N)CC2)c2ncc(N3CCN(C)CC3)cc2n1`, the remaining binding was 93% (INSR; cell-free assay, competition with immobilised ligand; 1 µM).
The inhibition of `CN(c1ncccc1CNc1nc(Nc2ccc3c(c2)CC(=O)N3)ncc1C(F)(F)F)S(C)(=O)=O` is reported as 57.2% (INSR; enzyme activity, inhibitor; 1 µM).
The remaining binding of `O=C(NC[C@@H]1[C@H]2CN(C(=O)OCc3cc(C(F)(F)F)cc(C(F)(F)F)c3)C[C@@H]12)c1ccc2[nH]nnc2c1` is reported as 83% (INSR; cell-free assay, competition with immobilised ligand; 1 µM).
For `Cc1ccc(NC(=O)c2ccc(C)c(C(F)(F)F)c2)cc1C#Cc1nn(C2CCC(O)CC2)c2ncnc(N)c12` (stereo not drawn), the remaining signal was 97% (INSR; cell-free assay; 10 µM).
For `O=C(O)[C@H]1[C@H](Cn2nnc3ccccc3c2=O)CC[C@@H]1C(=O)c1ccc(OCCC2CCOCC2)cc1`, the remaining binding was 78% (INSR; cell-free assay, competition with immobilised ligand; 1 µM).
With `O=C(CSc1nc2nccnc2c(=O)n1CCc1ccccc1)Nc1nccs1` the inhibition was 5% (INSR; enzyme activity, inhibitor; 10 µM).
`O=C(NCc1ncc(C(F)(F)F)cc1Cl)c1ccc2c(c1)C1(CCS(=O)(=O)CC1)[C@@H](C1CC1)N2S(=O)(=O)c1ccc(F)cc1` has a remaining binding of 100% (INSR; cell-free assay, competition with immobilised ligand; 1 µM).
For `CNCc1ccc(-c2cc(-c3nc(-c4ccc(S(=O)(=O)C(C)C)cc4)cnc3N)on2)cc1`, the inhibition was 0% (INSR; enzyme activity, inhibitor; 0.4 µM).
With `FC(F)(F)c1ccc2c(c1)nc(-c1cccnc1)n2C1CC1` the remaining binding was 100% (INSR; cell-free assay, competition with immobilised ligand; 1 µM).
`CC/C(=N\NC(=O)NCc1cccc(O)c1)c1ccc(O)c(C)c1O` has an inhibition of 0.1% (INSR; enzyme activity, inhibitor; 0.1 µM).
